Measured values from ChEMBL document CHEMBL5108040, “N-1,2,3-Triazole-isatin derivatives: anti-proliferation effects and target identification in solid tumour cell lines” (RSC Med Chem, 2022).
Activity calls are given as the source filed them. The rule behind the calls is not given here.

Legend:
[1] = Cytotoxicity against HEK293 cells assessed as inhibition of cell growth incubated for 72 hrs by MTT assay; type: toxicity, cell-based; conditions: human
Method in brief: (§1)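 MTT assay in human tumour lines SW480 (colon), A549 (lung adenocarcinoma), MCF7 and MDA-MB-231 (breast), in non-tumorigenic breast MCF10A, and in human embryonic kidney Hek293 as non-tumour reference. Compounds tested at several concentrations for 72 h; IC50 derived from dose-response and given as mean ± error. Cisplatin as reference.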

SW480 = test: Antiproliferative activity against human SW480 cells assessed as inhibition of cell growth incubated for 72 hrs by MTT assay; type: functional, cell-based; conditions: SW480, 72 h; method in brief: as §1
A549 = test: Antiproliferative activity against human A549 cells assessed as inhibition of cell growth incubated for 72 hrs by MTT assay; type: functional, cell-based; conditions: A549, 72 h; method in brief: as §1
MCF7 [2] = test: Antiproliferative activity against human MCF7 cells assessed as inhibition of cell growth incubated for 72 hrs by MTT assay; type: functional, cell-based; conditions: MCF7, 72 h; method in brief: as §1
MCF-10A [3] = test: Antiproliferative activity against human MCF-10A cells assessed as inhibition of cell growth incubated for 72 hrs by MTT assay; type: functional, cell-based; method in brief: as §1
MDA-MB-231 [4] = test: Antiproliferative activity against human MDA-MB-231 cells assessed as inhibition of cell growth incubated for 72 hrs by MTT assay; type: functional, cell-based; conditions: MDA-MB-231, 72 h; method in brief: as §1
MCF7 [5] = test: Downregulation of EP300 gene expression in human MCF7 cells at IC50 concentration incubated for 72 hrs by RT-PCR analysis; type: functional, cell-based
MDA-MB-231 [6] = test: Downregulation of EP300 gene expression in human MDA-MB-231 cells at IC50 concentration incubated for 72 hrs by RT-PCR analysis; type: functional, cell-based
[7] = Antiproliferative activity against human SW182 cells assessed as inhibition of cell growth at 2.5 to 2 mM incubated for 24 hrs by MTT assay relative to control; type: functional; set-up: scale not given: the % may be the effect or the level left; conditions: dose 2.5-2 mM, at 2 to 2.5 mM
[8] = Antiproliferative activity against human H199 cells assessed as inhibition of cell growth at 2.5 to 2 mM incubated for 24 hrs by MTT assay relative to control; type: functional; set-up: scale not given: the % may be the effect or the level left; conditions: dose 2.5-2 mM, at 2 to 2.5 mM
MCF-10A [9] = test: Downregulation of LYPLA2 gene expression in human MCF-10A cells at IC50 concentration incubated for 72 hrs by RT-PCR analysis; type: functional, cell-based
Method in brief: (§2)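 mRNA levels measured by qPCR in MCF7, MDA-MB-231 and MCF10A breast cells after compound treatment, against DMSO-treated vehicle control. LYPLA2 expression given as a ratio to GAPDH. Statistics by Brown-Forsythe and Welch ANOVA with Dunnett T3 correction; p < 0.05 and p < 0.01 marked.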

MDA-MB-231 [10] = test: Downregulation of LYPLA2 gene expression in human MDA-MB-231 cells at IC50 concentration incubated for 72 hrs by RT-PCR analysis; type: functional, cell-based; method in brief: as §2
MCF7 [11] = test: Downregulation of LYPLA2 gene expression in human MCF7 cells at IC50 concentration incubated for 72 hrs by RT-PCR analysis; type: functional, cell-based; method in brief: as §2

| Structure (SMILES) | IC50 at 72 h [1] [µM] | IC50 (SW480) [µM] | IC50 (A549) [µM] | further results |
| --- | --- | --- | --- | --- |
| COc1ccc([C@@]2(O)C(=O)N(Cc3cn(Cc4ccccc4)nn3)c3ccccc32)cc1 | 38 | 36.6 | 95.9 | – |
| COc1ccc([C@]2(O)C(=O)N(Cc3cn(Cc4ccccc4)nn3)c3ccccc32)cc1 | > 100 | 75.8 | > 100 | – |
| O=C1N(Cc2cn(Cc3ccccc3)nn2)c2ccccc2[C@@]1(O)c1ccc(F)cc1 | 50.3 | 28.2 | 72.1 | – |
| O=C1N(Cc2cn(Cc3ccccc3)nn2)c2ccc(Br)cc2[C@@]1(O)c1ccccc1 | 87.3 | 18.9 | 29.3 | IC50 (MCF7 [2]): 2040 nM; IC50 (MCF-10A [3]): 1100 nM; IC50 (MDA-MB-231 [4]): 1620 nM |
| O=C1N(Cc2cn(Cc3ccccc3)nn2)c2ccccc2[C@]1(O)c1ccc(F)cc1 | 53.5 | 32.1 | 77.3 | – |
| Cc1ccc2c(c1)C(=O)C(=O)N2Cc1cn(Cc2ccccc2)nn1 | 26.9 | 26.6 | 41.5 | IC50 (MCF7 [2]): 1500 nM; Activity (MCF7 [5]): Active; Activity (MDA-MB-231 [6]): Active; IC50 (MCF-10A [3]): 1540 nM; IC50 (MDA-MB-231 [4]): 2400 nM |
| O=C1N(Cc2cn(Cc3ccccc3)nn2)c2ccccc2[C@@]1(O)c1cccc(O)c1 | 33.7 | 31.8 | > 100 | – |
| CC(C)[C@@H]1CC[C@@H](C)C[C@@H]1n1cc(CN2C(=O)C3(OCCO3)c3ccccc32)nn1 | > 100 | > 100 | > 100 | – |
| Cc1ccc2nc(NC(=O)Cn3cc(CN4C(=O)C(=O)c5ccccc54)nn3)sc2c1 | – | – | – | Activity [7]: >50%; Activity [8]: >50% |
| O=C1N(Cc2cn(Cc3ccccc3)nn2)c2ccccc2[C@@]1(O)c1ccccc1 | > 100 | 62.4 | > 100 | – |
| CCCCn1cc(CN2C(=O)[C@@](O)(c3ccccc3)c3ccccc32)nn1 | > 100 | > 100 | > 100 | – |
| O=C1N(Cc2cn(Cc3ccccc3)nn2)c2ccccc2[C@]1(O)c1ccccc1 | > 100 | 75.3 | > 100 | – |
| O=C1C(=O)N(Cc2cn(Cc3ccccc3)nn2)c2ccccc21 | 63.7 | 32.2 | 54.7 | IC50 (MCF7 [2]): 1390 nM; Activity (MCF7 [5]): Active; Activity (MDA-MB-231 [6]): Active; IC50 (MCF-10A [3]): 1800 nM; IC50 (MDA-MB-231 [4]): 2950 nM |
| O=C1N(Cc2cn(Cc3ccccc3)nn2)c2ccccc2[C@]1(O)c1ccsc1 | 64 | 29.5 | > 100 | – |
| Cc1ccc([C@]2(O)C(=O)N(Cc3cn(Cc4ccccc4)nn3)c3ccccc32)cc1 | > 100 | > 100 | > 100 | – |
| O=C(Cn1cc(CN2C(=O)C(=O)c3ccccc32)nn1)Nc1nc2ccccc2s1 | – | – | – | Activity [7]: >50%; Activity [8]: >50% |
| O=C1N(Cc2cn(Cc3ccccc3)nn2)c2ccccc2[C@@]1(O)c1ccc2ccccc2c1 | 12.4 | 9.9 | 28.3 | IC50 (MCF7 [2]): 1750 nM; Activity (MCF-10A [9]): Active; IC50 (MCF-10A [3]): 1330 nM; Activity (MDA-MB-231 [10]): Active; IC50 (MDA-MB-231 [4]): 3100 nM |
| O=C1N(Cc2cn(Cc3ccccc3)nn2)c2ccc(Br)cc2[C@]1(O)c1ccccc1 | 36.1 | 28.7 | 65.9 | IC50 (MCF7 [2]): 1490 nM; Activity (MCF7 [11]): Active; IC50 (MCF-10A [3]): 1020 nM; Activity (MDA-MB-231 [10]): Active; IC50 (MDA-MB-231 [4]): 1410 nM |
| CCCCn1cc(CN2C(=O)[C@](O)(c3ccccc3)c3ccccc32)nn1 | > 100 | > 100 | > 100 | – |
| O=C1N(Cc2cn(Cc3ccccc3)nn2)c2ccccc2[C@]1(O)c1ccc2ccccc2c1 | 14 | 8.7 | 23.5 | – |
| CC(C)[C@@H]1CC[C@@H](C)C[C@@H]1n1cc(CN2C(=O)C(=O)c3ccccc32)nn1 | 23.1 | 8.9 | 53.8 | IC50 (MCF7 [2]): 1340 nM; Activity (MCF7 [5]): Active; Activity (MDA-MB-231 [6]): Active; IC50 (MCF-10A [3]): 1080 nM; IC50 (MDA-MB-231 [4]): 1790 nM |
| O=C1N(Cc2cn(Cc3ccccc3)nn2)c2ccccc2[C@@]1(O)c1ccsc1 | 46.4 | 62.5 | 98 | – |
| CS(=O)(=O)c1ccc2nc(NC(=O)Cn3cc(CN4C(=O)C(=O)c5ccccc54)nn3)sc2c1 | – | – | – | Activity [7]: >50%; Activity [8]: >50% |
